Reference: the EternaBench riboswitch data

System: MS2 coat protein
Experiment: apparent Kd, MS2 coat protein; higher = weaker binding; RNA-MaP array; FMN 200 µM where present
Summary of the method: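 Designs were transcribed by stalled E. coli RNA polymerase on Illumina sequencing-chip clusters. They were titrated with SNAP-549-labelled MS2 coat protein from 0.7 or 1.5 nM, doubling to 3 µM, in 100 mM Tris-HCl pH 7.5, 80 mM KCl, 4 mM MgCl2, BSA, DTT, yeast tRNA and Tween-20, without and then with constant ligand. The apparent Kd is the median of filtered per-cluster fits after normalisation of green signal to red-channel RNA signal and control-cluster median Fmax.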

[1] = designed as: OFF switch for flavin mononucleotide, no ligand
[2] = ligand present: flavin mononucleotide, designed as: OFF switch for flavin mononucleotide
[3] = ligand present: flavin mononucleotide, designed as: ON switch for flavin mononucleotide
[4] = designed as: ON switch for flavin mononucleotide, no ligand

Row | Sequence | apparent Kd [1] | apparent Kd [2] | apparent Kd [3] | apparent Kd [4]
1 | CUUGUUUAUGUAGGAUAUGCCUGGCGUGCCUUUGCAGAAGGACAUGAGGAUCACCCAUGUAACAUGAGGCUCCACCUUGUCGCC | 143 nM | 141 nM | – | –
2 | AGGAUGCGUGCAGGAUAUCGAGUCGGGAUGGCUCGCGUGGUGUGCCACAUGAGGAUCACCCAUGUCGAGAAGGGCAGGCGGCGC | 535 nM | 256 nM | – | –
3 | UAUAUACAUGAGGAUCACCCAUGUAAGGAUAUGCAUUAUUAUUAUUAUUAUUAUUAUUGCAGAAGGUACAAUAU | 40.7 nM | 39.3 nM | – | –
4 | GCCAGAGCAGGAUAUUCAAUAUCACACAUGAGGAUCACCCAUGUCCGGCGAAAGCUGGAGGGAGAAGGGCUCUGGC | 62.6 nM | 18.7 nM | – | –
5 | AAUUUACAGGUAGGAUAUACAUGAGGAUCACCCAUGUAAUCAUAUGAUAUUUUUUUUGUAUGAGUGUAGAAGGACCAAAUAAAA | 9.75 nM | 8.48 nM | – | –
6 | AAGAAACAUGAGGAUCACCCAUGUAAGAUAAACACAGGAUAUGCGAAUAAAAUAAAUAAAGCAGAAGGGUGAAGAA | – | – | 16.7 nM | –
7 | GGUACUCAAAGAGUACCAAUACGAACAUGAGGAUCACCCAUGUAGGAUAUGCUACUCAAAGAGUAGCAGAAGGACAUGUCCCUA | 13.1 nM | 35.2 nM | – | –
8 | UAUAUAUAGUAAGGAUAUGUAUAUAUUUAAUAAACAGAAGGUACUGACAUGAGGAUCACCCAUGUUUUAGUGUGGGCAUGUAGA | 74.1 nM | 110 nM | – | –
9 | UUGGGAUGCAAGAAGGGUGACAUGAGGAUCACCCAUGUGUUGUGAAGUCUCGAGAUUUUAUGACCAUAGGAUAUUGCACCGAAC | – | – | 21.6 nM | 31.6 nM
10 | GAGUUAGAGGGAGGAUAUUGAGAUAGGACACUACGAGAAGGCUUAUAAUAGAUAAACAUGAGGAUCACCCAUGUCAUGUAAUGG | 48.7 nM | 29.1 nM | – | –
11 | UAUAUUAUUAUAGGAUAUGGAUAUGAUGCAUAUCCAGAAGGGUGAUUAUAAUAUAAUCUAUACAUGAGGAUCACCCAUGUUUAU | – | – | 78.5 nM | 216 nM
12 | UUGGACCUAGGAUAUACAUGAGGAUCACCCAUGUUGGCGCACGCCCACCUGGACCCGAGUAGAAGGAGGAAAAU | 26.1 nM | 78.4 nM | – | –
13 | CGUAUAUGGGAGAAGGCAUGUUCCAAAGGGCCAUGAGGAUAUCCUAAGUGUACGCUUUGCGACAUGAGGAUCACCCAUGUAGCA | – | – | 6.34 nM | 8.95 nM
14 | CUGUGACGGUGCGCAAGUGGACGUAGAAGGGUCACAUGAGGAUCACCCAUGUGGGCCUGCUAGUGACAGGAUAUACGUUCGUGC | – | 65.2 nM | – | –
15 | UGGUACUAGGGAGGAUAUGGGAAGAUACAUGAGGAUCACCCAUGUUUAAGAAUGCCGAGAGGAAACUAGAAGGCCCUAGUACCU | – | – | 13.8 nM | 279 nM
16 | CUGUUUAAAGUGAGGAUAUGAACCUAGAACCAGGAUUAGAAGGCACAUGAGGAUCACCCAUGUGGUUGGUUGGG | 16.6 nM | 16.7 nM | – | –
17 | AGCUAGUACCGAGGAUAUACAUACAUGAGGAUCACCCAUGUAUACAUGAACAAUUGAGACUACAUGUAGAAGGCGGUACUAGCA | – | – | 18.6 nM | 49.9 nM
18 | CCGUAAGAGCGGACAUGAGGAUCACCCAUGUAAGAGUCAUCCAGAAGGUCAGCGCUAAAUGGAAUGAAGGAUAUGGAGUGGGUC | – | – | 357 nM | 668 nM
19 | AAGCGAAAGCUAAAAUAUCUAUCAGAGGAUAUUUAUGAUACAUGAGGAUCACCCAUGUGACACUGGGAGAAGGCUGAUAGAUAA | – | – | 7.5 nM | 19.2 nM

Row | Sequence | apparent Kd [1] | apparent Kd [2] | apparent Kd [3] | apparent Kd [4]
20 | CAGUACUGAGGAUAUACAUGAGGAUCACCCAUGUGCUCAAAGUAGGAUACUACUAUUAGUAGAAGGCAGUACUG | 22.2 nM | 214 nM | – | –
21 | GCUACCAAAGAAGCCAACAUGAGGAUCACCCAUGUAUGUUGGUAGGAUAUCGUAUGCAAAGCAUACGAGAAGGGCUAAGGUAGC | – | – | 116 nM | 98.8 nM
22 | UAUGUAUUCGUAGGAUAUCCGUCGAGACCGUGUGGAGAAGGACGAACAUGAGGAUCACCCAUGUAUCAUGGUGUAGACAAUUUU | 47.4 nM | 186 nM | – | –
23 | GGUCGUCAGAUUAACAUGAGGAUCACCCAUGUCUUUUGACAUGAGGAUAUGGAUCCUAAUUGGAUCCAGAAGGCAUGGACGACC | – | – | 104 nM | 1170 nM
24 | AAAAGCCAAGGAUAUACAUGAGGAUCACCCAUGUAAGAAAUGGGCGCUACCGUUCCGUGUAGAAGGUGGGAAAA | 28.6 nM | 65 nM | – | –
25 | GGGCUGUCAGGAUAUUGAUCGUGAUCGGAAAUGAUCGUGAUCGAGAAGGGACAUGAGGAUCACCCAUGUGGCCC | 30.8 nM | 33 nM | – | –
26 | GUGACGAAUGUAGGAUAUGCUGAGGAUAACUCAGCAGAAGGACAUGAGGAUCACCCAUGUACUAAUAGUGAUAAUAAACGUCAC | 14.8 nM | 82.5 nM | – | –
27 | CCGCAAAUGCAGGAUAUCGUAUCGGAUACGAUACGAGAAGGGCAAACAUGAGGAUCACCCAUGUGUCCUAGCGG | 15 nM | 26.6 nM | – | –
28 | CCCUCACAUGAGGAUCACCCAUGUCAGGAUAUUCGGCGGUCAAUUGACCGCCUUAAAGGAAGAAGGGACGUAAA | 12.7 nM | 18.9 nM | – | –
29 | AAAAAGUCAGGAUAUGGCAAAGGUCACGAAAGUGACAAAGGCUAGAAGGGACAUGAGGAUCACCCAUGUAAAAA | 29 nM | 32.4 nM | – | –
30 | UGGGUAAAUGUAGGAUAUCUAUAUUAAUAAUAUGGAGAAGGACAUGAGGAUCACCCAUGUACAGGGAAUUACCCAUUUCCUCUC | 275 nM | 556 nM | – | –
31 | UGUAAGAUGCAGAAGGUGUUAGCUAGAGCUACGACAUGAGGAUCACCCAUGUACUAGAAACAGUACAAGGAUAUGCAUCUUACA | – | – | 6.12 nM | 18.3 nM
32 | GGGUAGGUAGGAUAUGCGUGCAGGGUGUCUUCCAAUGAUCAACAUGAGGAUCACCCAUGUAGAAGGAUCGAGCU | 331 nM | 319 nM | – | –
33 | CUUGUGUUAGGAUAUGCGCCCUGCAAAAGCAGAGCCAGAGAGCAGAAGGAACAUGAGGAUCACCCAUGUGUGAC | 67.5 nM | 61.3 nM | – | –
34 | GUCGAUGUAGGAUAUUUCCACCCGCACAUGAGGAUCACCCAUGUGACCUUUUUCCGCUGGAAAGAAGGACGCGACA | 19.8 nM | 28.4 nM | – | –
35 | GGGUACAUCGGAGGAUAUCAUGUAAAUACAUGAGGAUCACCCAUGUCGAUGGAGACAUCGGAGAUUGAGAAGGCAGAUGUACCG | – | – | 18.1 nM | 333 nM
36 | AAUCUGUAGCAGAAGGUCAUUUUUAUAAAUAAGCUGGUGACAUGAGGAUCACCCAUGUAAAGGUUGAAGGAUAUGCAUUCUAUU | 90.5 nM | 343 nM | – | –
37 | UCGCUGCGAGGAUAUACGUGCGCGCGCUCGCGUGCGCGCGUACAUGAGGAUCACCCAUGUAGAAGGCGCGCUGC | 17.1 nM | 18.3 nM | – | –
38 | AAGUAUAGAGGAUAUAGUGAGUACUACAUGAGGAUCACCCAUGUUCUUCAAAGCGUAUUUCUAGAAGGCUAAUGAA | 50 nM | 114 nM | – | –

Row | Sequence | apparent Kd [1] | apparent Kd [2] | apparent Kd [3] | apparent Kd [4]
39 | UGCUACGUUUCGUAGCAGUGUCAUCGAGAAGGCCCUGACAUGAGGAUCACCCAUGUUGUUACAUGGGAGGAUAUCGAUGAUACC | – | – | 5.25 nM | 11.8 nM
40 | CAUUUGUGAGGAUAUCAGGUGUGCUAGCGUACUGGUACAUCUGAGAAGGCACAUGAGGAUCACCCAUGUUUCUU | – | 43.3 nM | – | –
41 | UGGUACAUCAUAGGAUAUCGUGUGUAAACAUGAGGAUCACCCAUGUCAUCCGAGAGUAUAUCGACCGAGAAGGGUGAUGUACCU | – | – | 33.3 nM | 24.1 nM
42 | UCGCGGGUGCAGAAGGGAUAGGCCUAUUUUCGUGGUGUCCAAACUUAACAUGAGGAUCACCCAUGUCAGGAUAUGCCCACGCGA | 29.5 nM | 52.7 nM | – | –
43 | GCACUGGAUGUAGGAUAUCAGGACGAUAAGUCCUGAGAAGGACAUGAGGAUCACCCAUGUACCUCAAACCAGUGCUAUAAUAUA | 15.1 nM | 30 nM | – | –
44 | AAUAUGCAAGGAUAUACAACGUAGCUACGACGGAACGGGCUACAUGAGGAUCACCCAUGUAGAAGGUGCUACGC | 15.2 nM | 16.7 nM | – | –
45 | CAGAUUUGCUAGAAGGGUGACAUGAGGAUCACCCAUGUGCGGGCAGACCUAUCUUCAUGCCCGCCACAGGAUAUAGCAAUUUGC | – | – | 17.9 nM | 36.6 nM
46 | UUAAUGAUGUAAGGAUAUACAUGAGGAUUUCUCGUAGAAGGUACAAGACAUGAGGAUCACCCAUGUGUCGCUCCGUAGAGCGUA | – | – | 302 nM | 288 nM
47 | AAAAAACAUGAGGAUCACCCAUGUCUUUUGACAUGAGGAUAUGUACAGACUUCGGUCUGUACAGAAGGCAUGUAAA | – | – | 34.7 nM | 511 nM
48 | CGCGAACAGGCUAACAUGAGGAUCACCCAUGUGGACUCAUGGUAGGAUAUCGGGAAGGAGGAAACCGAGAAGGGCCGGUGAGCA | – | – | 38.9 nM | 218 nM
49 | ACAUGAUAUGUAGGAUAUCACAUUAAUUGAUUAAUAUAUCAAUAUAGAAUUUGAGAAGGACAUUUACAUGAGGAUCACCCAUGU | 10.7 nM | 8.71 nM | – | –
50 | UGUAUGUAGGCAGGAUAUACAUGAAUAUAUAUGAUGUAGUAUGAUGUAACAUGAGGAUCACCCAUGUAGAAGGGCCGGUGUAUG | 69.2 nM | 154 nM | – | –
51 | GAUGUUUGAGGAUAUACAUGAGGAUCACCCAUGUGUGUCCAUACGCGUGAGUCUUCGUGUAGAAGGCGGGCGUC | 14.1 nM | 15.5 nM | – | –
52 | UUACAGCAAGGAUAUACAUGAGGAUCACCCAUGUAUGCGUGUUCGAGAGAGGCCUACGGUAGAAGGUGCAUGUU | 24.1 nM | 22.4 nM | – | –
53 | UUUUACCGAGGAUAUACAUAUAAAUAAUAAUCCUCAUUAUUACAUGAGGAUCACCCAUGUAGAAGGCGGAUUUU | 89.2 nM | 66.8 nM | – | –
54 | UAUAAUAUUAUAGGAUAUGGAUACGAUACGUAUCCAGAAGGGUGAUUAUAAUAUAAUCUAUACAUGAGGAUCACCCAUGUUUAU | – | – | 98 nM | 228 nM
55 | AAGGACAGAGGAUAUACAUAGAUACAGAUUCAUGUAGAACUACAUGAGGAUCACCCAUGUAGAAGGCUGUCCUA | 30.7 nM | 285 nM | – | –
56 | AUUAUUUACAUAGGAUAUUGUUACAUGAGGAUCACCCAUGUUUUCAUGGUAUUAAUAUAUUAUUUCAAGAAGGAUGUUGUUACA | – | – | 19.6 nM | 32.2 nM
